Screening results as filed in PubChem BioAssay.
Efflux pump inh – blocks antifungal efflux pumps in multiplex yeast assay; S. cerevisiae Candida pump triplex, Nile Red efflux; inhibition, % at 10 µM; hit rate 0.44% among 330,000;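 active means plate passing quality check with inhibition over a set limit, or well fluorescence over plate mean plus 4 SD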;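 further: Nile Red retained in pooled yeast measured as flow cytometry median fluorescence; 0% = buffer negative control and 100% = Enniatin B positive control; higher means more Nile Red kept so more efflux inhibition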
SMARCA2 act – increases SMARCA2 function in MMTV reporter cells; hit rate 1% among 370,000; MG213 cells, MMTV-luciferase reporter, dexamethasone, overnight; activation, % at 9.1 µM; in the data active means activation above about 7.8%;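 further: 0% = vehicle wells and 100% = reference activator wells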
TAG inh – reduces triacylglycerol accumulation in H9c2 cells; hit rate 0.66% among 230,000; AID 651582; inhibition, % at 12.5 µM; Nile Red lipid (TAG) fluorescence; cells loaded with 200 µM oleic acid;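 active means pattern-corrected inhibition of lipid staining of at least 50% with the nuclear-stain viability signal not falling by more than 50%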;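 further: 0% = DMSO wells and 100% = triacsin C control wells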
AHR activator – activators of human aryl hydrocarbon receptor | hit rate 2.5% among 320,000 | activation, % at 5 µM | P35869 | AID 2796 | AHR-responsive luciferase reporter cells, luminescence; in the data active means activation above about 47%;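 further: 0% = vehicle wells and 100% = reference agonist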
Target sequence (P35869 whole entry, looked up): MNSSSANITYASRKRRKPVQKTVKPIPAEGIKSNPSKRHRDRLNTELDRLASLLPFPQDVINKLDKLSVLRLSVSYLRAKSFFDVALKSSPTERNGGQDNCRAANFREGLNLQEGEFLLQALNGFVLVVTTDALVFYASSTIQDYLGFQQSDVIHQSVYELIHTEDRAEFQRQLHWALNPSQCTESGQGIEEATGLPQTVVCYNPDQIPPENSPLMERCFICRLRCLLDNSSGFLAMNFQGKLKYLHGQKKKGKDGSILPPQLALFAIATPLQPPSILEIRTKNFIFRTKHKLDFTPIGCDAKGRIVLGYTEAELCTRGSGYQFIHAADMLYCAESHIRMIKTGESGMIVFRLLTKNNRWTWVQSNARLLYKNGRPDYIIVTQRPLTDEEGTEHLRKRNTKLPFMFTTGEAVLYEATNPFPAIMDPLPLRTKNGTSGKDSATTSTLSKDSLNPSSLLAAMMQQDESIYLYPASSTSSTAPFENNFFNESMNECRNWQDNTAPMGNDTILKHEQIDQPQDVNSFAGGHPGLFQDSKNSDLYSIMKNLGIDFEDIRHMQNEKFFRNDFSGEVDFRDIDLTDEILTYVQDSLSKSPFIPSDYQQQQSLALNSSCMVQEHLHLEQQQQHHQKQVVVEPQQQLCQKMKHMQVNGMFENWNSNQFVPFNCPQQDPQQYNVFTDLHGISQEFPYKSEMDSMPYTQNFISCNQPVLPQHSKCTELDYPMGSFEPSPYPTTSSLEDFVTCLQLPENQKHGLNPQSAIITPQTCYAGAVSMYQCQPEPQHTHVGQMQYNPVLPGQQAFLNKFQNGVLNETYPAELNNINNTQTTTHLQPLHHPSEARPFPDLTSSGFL
TbMetRS inhib – blocks T. brucei methionyl-tRNA synthetase activity | inhibition, % at 11.9 µM | purified T. brucei MetRS, ATP depletion, Kinase-Glo luminescence | hit rate 0.4% among 360,000;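 active means inhibition above a per-plate cutoff of the control wells' mean inhibition plus 3 SD, cut at about 5.5% in these data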;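 further: 0% = DMSO wells median and 100% = median of wells with control inhibitor compound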
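technique = Kinase-Glo luminescence, ATP depletion format | system = purified MetRS (methionyl-tRNA synthetase) enzyme from Trypanosoma brucei | timing = 15 min preincubation, 2 h reaction, all 25 °C | evaluation = percent inhibition versus plate control medians | dosing = single dose, 11.9 µM final nominal, 0.9% final DMSO | also added = substrates ATP, L-methionine and bulk Escherichia coli tRNA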
SMARCA2 act conf – confirmation of SMARCA2 (BRM) function activators | shares compounds with SMARCA2 act | MG213 cells, MMTV-luciferase with dexamethasone, luminescence, overnight; MG213 cells expressing E1A, Rb sequestered; DMSO wells 0%, reference activator 100% | activation, % at 9.1 µM | hit rate 30% among 3,500 | AID 652260;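 active means activation above its plate's cutoff, the mean activation of tested wells plus 3 SD, cut at about 7.9% in these data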
GAL4-VP16 Luc – activates GAL4-VP16 luciferase, flagging SMARCA2 activator hits | shares compounds with SMARCA2 act | HEK293 GAL4-VP16 pG5luc reporter, luciferase luminescence; scaled: DMSO wells 0%, SAHA wells 100% | activation, % at 9.1 µM | hit rate 41% among 3,500;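 active means activation above the solvent-only control well mean plus 3 SD, averaged across control plates, cut at about 5.2% in these data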
An asterisk follows results filed as active; nt = no result shown. Rows were chosen to be rich in hits. Some 4.1% of all compounds tested hit in one or more screens of this group.

SMILES	Efflux pump inh	SMARCA2 act	TAG inh	AHR activator	TbMetRS inhib	SMARCA2 act conf	GAL4-VP16 Luc
CCOc1ccc(NC(=O)C2Cc3ccccc3CN2S(=O)(=O)CC)cc1 (stereo not drawn)	0	10*	-8	1	0	0	1
O=c1c2ccccc2nc(/C=C/c2cccc([N+](=O)[O-])c2)n1CCCO	0	-1	9	41	0	nt	nt
CCN(CC)C(=S)SSC(=S)N(CC)CC	0	9.2*	49	nt	-1	-9	7.0*
CCOC(=O)c1nn(-c2ccc3c(c2)OCCO3)cc1O	0	11*	-1	6	-1	8.3*	12*
O=Cc1ccc2noc(-c3ccc(Cl)cc3)c2c1	0	17*	nt	12	0	11*	3
Cc1ccccc1OCC(=O)Nc1nnc(C2CC2)s1	0	1	-10	-2	0	nt	nt
COc1cccc(N(CC(=O)N2CCN(C)CC2)S(=O)(=O)c2ccccc2)c1	0	8.6*	nt	-1	-1	-3	-1
COC(=O)C1=C(C)N(C)C(=NCc2ccc(OC)cc2)NC1c1ccccc1 (stereo not drawn)	nt	-5	nt	nt	nt	nt	nt
COc1ccc(OCC(=O)NC(=S)Nc2ccccc2F)cc1	0	9.8*	nt	1	nt	2	1
FC(F)(F)c1ccccc1N/N=C/c1cccnc1	0	-1	nt	10	0	nt	nt
COC(=O)Cc1nnn2c1[C@H](C)[C@H](c1ccccc1Br)OC[C@@H]2c1ccccc1	nt	-3	nt	nt	nt	nt	nt
O=C(Nc1ccccc1)Nc1nccs1	0	9.0*	nt	4	1	4	3
Cc1ccc(-c2ccnc(=S)[nH]2)cc1	0	11*	nt	5	0	1	2
Cc1ccccc1C(=O)N(C)[C@H]1C[C@H]2c3[nH]c4c(-c5ccccc5)cccc4c3CCN2C[C@H]1[C@H](C)O	nt	-3	nt	nt	nt	nt	nt
COC(=O)C1CN(Cc2ccc(OC)cc2)CCS(=O)(=O)N1Cc1ccc(OC)cc1 (stereo not drawn)	nt	-3	nt	nt	nt	nt	nt
Cc1ccc(O)c(NC(=O)c2cc(-c3cccs3)on2)c1	0	13*	nt	-2	0	21*	6.8*
Cc1ccc(-n2c(SCC(=O)Nc3ccc4cn[nH]c4c3)nnc2-c2ccccc2)cc1	nt	5	nt	nt	nt	nt	nt
CCC(C)c1ccc(NC(=O)CSc2nnc(-c3cccc(C)c3)n2C)cc1 (stereo not drawn)	nt	-5	nt	nt	nt	nt	nt
Cc1ccc(NC(=O)/C(=C/C=C/c2ccccc2)NC(=O)c2ccccc2)cc1	-7	-3	-27	34	0	nt	nt
CC12C=CC(C)(C3C(=O)NC(=O)C31)C1C3C(=O)NC(=O)C3C12 (stereo not drawn)	nt	0	nt	nt	nt	nt	nt
c1ccn(-c2ccc(-c3noc(CCc4ccncc4)n3)cc2)c1	nt	-6	nt	nt	nt	nt	nt
Cc1csc(NC(=O)CN2C(=O)c3ccccc3C2=O)c1C(N)=O	0	9.1*	-5	0	0	5	1
COc1ccc(C(C)(C)C)cc1NC(=O)COC(=O)C1=NNC(=O)CC1	0	-4	19	1	0	nt	nt
O=C(NC(=S)Nc1ccccc1N1CCCC1)c1ccc(-c2cccc([N+](=O)[O-])c2)o1	0	-6	nt	12	0	nt	nt
Cc1nc(-c2ccc(NC(=O)C3CC3)cc2)cs1	0	8.2*	nt	-1	1	9.7*	8.9*
SMILES	Efflux pump inh	SMARCA2 act	TAG inh	AHR activator	TbMetRS inhib	SMARCA2 act conf	GAL4-VP16 Luc
CCn1c(O)c(/C=C2\C=NN=C2c2ccccc2)sc1=S	0	-2	-2	-1	0	nt	nt
COc1ccc(C2N(c3cc(Cl)ccc3OC)C(=O)C3CCCN32)c(OC)c1 (stereo not drawn)	0	9.5*	9	2	0	3	0
N/C(=N\OC(=O)c1ccc2c(c1)OCO2)c1ccc(Cl)cc1	0	8.9*	nt	6	-1	10*	6.8*
O=C(NNC(=O)c1csc(-c2cnccc2C(F)(F)F)n1)c1ccc(C(F)(F)F)cc1	0	1	5	15	0	nt	nt
Cc1ccc(-c2nc3ncccn3c2NC(=O)c2cccc(C)c2)cc1	nt	-1	nt	nt	nt	nt	nt
O=c1[nH]c(CSc2nc3ccccc3s2)nc2ccccc12	0	8.4*	2	66*	0	3	4
O=C(CSc1nnc(-c2ccco2)n1Cc1ccco1)c1ccc([N+](=O)[O-])cc1	nt	-4	nt	nt	nt	nt	nt
CCCCOc1cccc(C(=O)NCCc2ccccc2-c2ccccc2CCC(=O)NCc2ccccc2)c1	nt	-3	nt	nt	nt	nt	nt
C/C=C/c1ccc([C@@H]2[C@H](CO)N(S(C)(=O)=O)[C@H]2CN(C)C(=O)CC)cc1	nt	-5	nt	nt	nt	nt	nt
COc1ccc(C(=O)NCCN(C)C)c2nc3ccccc3cc12	nt	12*	109	nt	0	95*	7.3*
O=C(NC(=S)Nc1ccccn1)c1ccccc1	1	3	nt	13	0	nt	nt
CC(=O)Nc1ccc(C(=O)OCCc2ccccc2)cc1	0	8.8*	nt	-3	0	6	1
COc1cccc(C(=O)NC(=O)Nc2cc(C)on2)c1	0	8.4*	2	-3	0	4	8.7*
Cc1ccc(-c2nn3c(C)nnc3s2)cc1NC(=O)C(C)C	0	2	-6	34	-1	nt	nt
O=C1CC(c2cc(-c3ccccc3)no2)C1	0	9.7*	-10	6	0	3	7.5*
COC(=O)[C@]1(Cc2ccccc2)NC=C(C(=O)c2ccc(F)cc2)[C@@H]1c1ccccc1	nt	0	nt	nt	nt	nt	nt
CCOC(=O)c1c(C)n(OCc2ccccc2)c2ccc3nonc3c12	0	4	nt	4	0	nt	nt
COc1ccc(CNC(=O)c2ccc(C(C)C)cc2)cc1	0	11*	-10	20	0	7	17*
O=C(COC(=O)c1ccccc1NCCO)Nc1ccc(S(=O)(=O)NC2=NCCCCC2)cc1	nt	11*	3	nt	0	0	1
Cn1c(O)c(N=Nc2ccc(F)cc2)c2ccccc21	0	-2	6	44	-1	nt	nt
O=C(Nc1cccc(F)c1)c1ccc(-c2ccccc2C(F)(F)F)o1	nt	1	nt	nt	nt	nt	nt
O=C(NCc1ccccc1)C(=O)Nc1cccc(C(=O)O)c1	0	13*	-7	-7	-1	10*	11*
CCC(=O)Nc1ccc(NC(=S)NC(=O)c2cc3ccccc3o2)cc1	0	2	nt	3	0	nt	nt
COC(=O)[C@]12C[C@H](CC(=O)NCCCCc3ccccc3)C(=O)N(Cc3cccc4ccccc34)C1=C[C@H](C(C)C)O[C@@H]2C1CC1	nt	-3	nt	nt	nt	nt	nt
COc1cccc([C@@H]2NC(=O)C/C=C/[C@H](C)[C@H](c3cccc(OC)c3)NC(=O)C/C=C/[C@@H]2C)c1	nt	-2	nt	nt	nt	nt	nt
Cc1noc(NS(=O)(=O)c2ccc(N/C=C\C(=O)c3ccc(F)cc3)cc2)c1C	0	10*	nt	6	0	5	1
